Active and inactive are the calls of the source. The rule behind the calls is not given here.
Tests used:
[1] = target: T1, Prostaglandin D2 receptor (Homo sapiens, UniProt Q13258); assay: Displacement of [3H]-PGD2 from human Prostanoid DP receptor expressed in human HEK293 cells by scintillation counter in presence of 50% human plasma; format: cell-based
T1 sequence (Q13258 whole entry): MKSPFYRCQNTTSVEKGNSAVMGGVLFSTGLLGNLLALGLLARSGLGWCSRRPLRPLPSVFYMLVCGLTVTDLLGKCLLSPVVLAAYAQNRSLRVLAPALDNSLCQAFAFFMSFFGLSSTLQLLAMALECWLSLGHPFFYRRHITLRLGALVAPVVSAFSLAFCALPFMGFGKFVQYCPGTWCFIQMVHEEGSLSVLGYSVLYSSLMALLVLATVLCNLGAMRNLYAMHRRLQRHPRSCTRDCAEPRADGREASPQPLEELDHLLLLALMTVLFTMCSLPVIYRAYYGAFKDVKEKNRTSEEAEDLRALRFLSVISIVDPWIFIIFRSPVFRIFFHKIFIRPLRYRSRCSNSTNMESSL
Summary of the method: (§1)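 [3H]-PGD2 incubated with HEK-293 cells stably expressing human DP, with increasing compound concentrations; binding buffer held 0.5% BSA or 50% human plasma. Means of three experiments, standard deviation ±30%.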

[2] = Plasma concentration in guinea pig at 3 mg/kg, sc after 4 hrs; format: ADME, organism-based, Cavia porcellus; set-up: dose 3 mg/kg, route subcutaneous
Summary of the method: (§2)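 Guinea pig plasma drug levels taken 4 h after sc dosing, in the PGD2 aerosol airway-constriction study; n = 4 animals per group.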

[3] = Antagonist activity at guinea pig Prostanoid DP receptor in whole blood by cAMP assay; format: functional; details: Cavia porcellus
[4] = Plasma concentration in guinea pig at 10 mg/kg, sc after 4 hrs; format: ADME, organism-based, Cavia porcellus; set-up: dose 10 mg/kg, route subcutaneous; summary of the method: as §2
[5] = Clearance in dog at 0.5 mg/kg, iv; format: ADME, organism-based, Canis lupus familiaris; set-up: dose 0.5 mg/kg, route intravenous; details: in vivo
[6] = Mean residence time in cynomolgus monkey; format: ADME, organism-based, Macaca fascicularis; details: in vivo
Cavia porcellus [7] = assay: Inhibition of PGD2-induced airway constriction in guinea pig model at 0.1 to 10 mg/kg, sc administered 4 hrs prior to aerosolized PGD2 challenge; format: functional, organism-based
Summary of the method: (§3)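 Guinea pigs dosed sc 4 h before exposure to aerosolized PGD2 (0.6 mg/mL). Airway resistance recorded as Penh (enhanced pause) in response to the challenge. n = 4 animals per group.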

[8] = Mean residence time in dog; format: ADME, organism-based, Canis lupus familiaris; details: in vivo
[9] = Oral bioavailability in cynomolgus monkey at 2 mg/kg; format: ADME, organism-based, Macaca fascicularis; details: in vivo
[10] = Clearance in cynomolgus monkey at 0.5 mg/kg, iv; format: ADME, organism-based, Macaca fascicularis; set-up: dose 0.5 mg/kg, route intravenous; details: in vivo
[11] = Volume of distribution at steady state in dog; format: ADME, organism-based, Canis lupus familiaris; details: in vivo, read-out: Vdss
[12] = target: T1, Prostaglandin D2 receptor; assay: Displacement of [3H]-PGD2 from human Prostanoid DP receptor expressed in human HEK293 cells by scintillation counter in presence of 0.5% bovine serum albumin; format: cell-based; summary of the method: as §1
[13] = Plasma concentration in guinea pig at 0.1 mg/kg, sc after 4 hrs; format: ADME, organism-based, Cavia porcellus; set-up: dose 0.1 mg/kg, route subcutaneous; summary of the method: as §2
[14] = Volume of distribution at steady state in cynomolgus monkey; format: ADME, organism-based, Macaca fascicularis; details: in vivo, read-out: Vdss
[15] = Mean residence time in rat; format: ADME, organism-based; details: in vivo
[16] = Oral bioavailability in dog at 2 mg/kg; format: ADME, organism-based, Canis lupus familiaris; details: in vivo
[17] = Plasma concentration in guinea pig at 0.3 mg/kg, sc after 4 hrs; format: ADME, organism-based, Cavia porcellus; set-up: dose 0.3 mg/kg, route subcutaneous; summary of the method: as §2
[18] = Volume of distribution at steady state in rat; format: ADME, organism-based; details: in vivo, read-out: Vdss
[19] = Clearance in rat at 0.5 mg/kg, iv; format: ADME, organism-based; set-up: dose 0.5 mg/kg, route intravenous; details: in vivo
[20] = Inhibition of CYP450; format: ADME
[21] = Oral bioavailability in rat at 2 mg/kg; format: ADME, organism-based; details: in vivo
[22] = Plasma concentration in guinea pig at 1 mg/kg, sc after 4 hrs; format: ADME, organism-based, Cavia porcellus; set-up: dose 1 mg/kg, route subcutaneous; summary of the method: as §2
[23] = target: T2, Prostaglandin D2 receptor 2 (Homo sapiens, UniProt Q9Y5Y4); assay: Displacement of [3H]-PGD2 from human CRTH2 receptor expressed in human HEK293 cells by scintillation counter in presence of 50% human plasma; format: cell-based
T2 sequence (Q9Y5Y4 whole entry): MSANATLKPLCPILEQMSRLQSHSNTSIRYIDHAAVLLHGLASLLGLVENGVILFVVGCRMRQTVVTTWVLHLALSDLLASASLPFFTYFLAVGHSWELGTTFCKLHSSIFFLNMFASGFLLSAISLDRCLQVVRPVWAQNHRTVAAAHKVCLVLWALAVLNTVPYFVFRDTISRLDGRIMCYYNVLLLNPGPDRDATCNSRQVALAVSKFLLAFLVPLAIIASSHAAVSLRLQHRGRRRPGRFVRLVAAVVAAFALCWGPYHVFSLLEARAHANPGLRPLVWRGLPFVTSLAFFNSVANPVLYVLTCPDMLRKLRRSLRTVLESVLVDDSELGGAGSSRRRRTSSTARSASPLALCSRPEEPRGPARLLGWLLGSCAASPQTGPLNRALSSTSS

[24] = target: T2, Prostaglandin D2 receptor 2; assay: Displacement of [3H]-PGD2 from human CRTH2 receptor expressed in human HEK293 cells by scintillation counter in presence of 0.5% bovine serum albumin; format: cell-based
Cavia porcellus [25] = assay: Inhibition of PGD2-induced airway constriction in guinea pig model at 0.3 to 10 mg/kg, sc administered 4 hrs prior to aerosolized PGD2 challenge; format: functional, organism-based; summary of the method: as §3

| Structure (SMILES) | IC50 [1] [nM] | IC50 [12] [nM] | IC50 [23] [nM] | IC50 [24] [nM] | other results |
| --- | --- | --- | --- | --- | --- |
| COc1cc(CC(=O)O)ccc1Oc1ccc(C(=O)NC2CC2)cc1NS(=O)(=O)c1ccc(Cl)cc1Cl | 1030 |  |  |  |  |
| CC(C)(C)NC(=O)c1ccc(Oc2cc(F)c(CC(=O)O)cc2Cl)c(NS(=O)(=O)c2ccc(C3CC3)cc2Cl)c1 [VIDUPIPRANT] | 35 | 4 |  |  | concentration at 4 h [2]: 222 nM; Kb [3]: 5 nM; concentration at 4 h [4]: 1400 nM; clearance [5]: 15 mL/min/kg; MRT [6]: 1 h; inhibition (Cavia porcellus [7]): Active; MRT [8]: 3 h; bioavailability [9]: 79%; clearance [10]: 16 mL/min/kg; Vd [11]: 2.72 L/kg; concentration at 4 h [13]: 32 nM; Vd [14]: 0.97 L/kg; MRT [15]: 3.9 h; bioavailability [16]: 100%; concentration at 4 h [17]: 40 nM; Vd [18]: 0.71 L/kg; clearance [19]: 3.17 mL/min/kg; inhibition (INH) [20]: Not Active; bioavailability [21]: 87%; concentration at 4 h [22]: 77 nM |
| CCCCNC(=O)c1ccc(Oc2ccc(CC(=O)O)cc2Cl)c(NS(=O)(=O)c2ccc(Cl)cc2Cl)c1 | 1330 | 8 | 90 | 6 |  |
| CCCCNC(=O)c1ccc(Oc2ccc(CC(=O)O)cc2OC)c(NS(=O)(=O)c2ccc(Cl)c(Cl)c2)c1 | 120 | 21 |  |  |  |
| CCCCNC(=O)c1ccc(Oc2ccc(CC(=O)O)cc2OC)c(NS(=O)(=O)c2ccc(Cl)cc2Cl)c1 |  |  |  |  | concentration at 4 h [2]: 688 nM; Kb [3]: 82 nM; concentration at 4 h [4]: 939 nM; concentration at 4 h [17]: 117 nM; concentration at 4 h [22]: 152 nM; inhibition (Cavia porcellus [25]): Active |
| CCCCNC(=O)c1ccc(Oc2ccc(CC(=O)O)cc2OC)c(NS(=O)(=O)c2cc(Cl)cc(Cl)c2)c1 | > 10000 | 930 |  |  |  |
| O=C(O)Cc1ccc(Oc2ccc(C(=O)NC3CCC3)cc2NS(=O)(=O)c2ccc(Cl)cc2Cl)c(Cl)c1 | 210 | 9 | 19 | 5 |  |
| O=C(O)Cc1cc(Cl)c(Oc2ccc(C(=O)NC3CCC3)cc2NS(=O)(=O)c2ccc(OC(F)(F)F)cc2Cl)cc1F | 19 | 10 | 8 | 5 |  |
| CCCCNC(=O)c1ccc(Oc2ccc(CC(=O)O)cc2C)c(NS(=O)(=O)c2ccc(Cl)cc2Cl)c1 | 230 | 6 | 26 | 3 |  |
| COc1cc(CC(=O)O)ccc1Oc1ccc(C(=O)NC2CCC2)cc1NS(=O)(=O)c1ccc(C(F)(F)F)cc1Cl | 45 | 13 | 13 | 4 |  |
| CC(C)(C)NC(=O)c1ccc(Oc2ccc(CC(=O)O)cc2Cl)c(NS(=O)(=O)c2ccc(Cl)cc2)c1 | 450 | 46 | 15 | 9 |  |
| CCCCNC(=O)c1ccc(Oc2ccc(CC(=O)O)cc2C#N)c(NS(=O)(=O)c2ccc(Cl)cc2Cl)c1 |  | 310 | 210 | 18 |  |

— ChEMBL document CHEMBL1949635, “Discovery of AMG 853, a CRTH2 and DP Dual Antagonist” (ACS Med Chem Lett, 2011)
